# Assay results reported in ChEMBL document CHEMBL2086314, “Synthesis and anticonvulsant activity of new N-Mannich bases derived from 3-(2-fluorophenyl)- and 3-(2-bromophenyl)-pyrrolidine-2,5-diones. Part II” (Bioorg Med Chem, 2012).
# The source made the active and inactive calls. The calls are words filed in the database; no cut-off is given here.
# How the values were obtained:
# Mus musculus [1] = experiment: Anticonvulsant activity in CF-1 albino mouse assessed as protection from maximal electric shock-induced seizures at 300 mg/kg, ip measured after 0.5 hrs; format: functional, organism-based; design: dose 300 mg/kg
# Procedure, shortened: (§1)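 Male CF-1 mice dosed ip at 30, 100 or 300 mg/kg, suspension in 0.5% methylcellulose/water. MES: corneal electrodes primed with electrolyte containing anaesthetic, 50 mA, 60 Hz, 0.2 s. Examined 0.5 and 4 h after dosing. Value is the minimum dose protecting half or more of the animals.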
# Mus musculus [2] = experiment: Anticonvulsant activity in CF-1 albino mouse assessed as protection from maximal electric shock-induced seizures at 300 mg/kg, ip measured after 4 hrs; format: functional, organism-based; design: dose 300 mg/kg; procedure, shortened: as §1
# Mus musculus [3] = experiment: Neurotoxicity in CF-1 albino mouse assessed as motor impairment at 300 mg/kg, ip measured after 0.5 hrs by rotarod test; format: toxicity, organism-based; design: dose 300 mg/kg, route intraperitoneal; settings: in vivo
# Procedure, shortened: (§2)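 Rotarod neurotoxicity in male CF-1 mice given ip doses of 30, 100 or 300 mg/kg (0.5% methylcellulose suspension), examined 0.5 and 4 h after dosing. Impairment means failing to hold balance on the rod for 1 min. Value is the minimum dose causing toxicity in half or more of the animals; response comments are recorded.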
# Mus musculus [4] = experiment: Neurotoxicity in CF-1 albino mouse assessed as motor impairment at 300 mg/kg, ip measured after 4 hrs by rotarod test; format: toxicity, organism-based; design: dose 300 mg/kg, route intraperitoneal; settings: in vivo; procedure, shortened: as §2
# Mus musculus [5] = experiment: Anticonvulsant activity in ip dosed CF-1 albino mouse assessed as protection from maximal electric shock-induced seizures measured after 4 hrs; format: functional; settings: read-out: MED; procedure, shortened: as §1
# Rattus norvegicus [6] = experiment: Anticonvulsant activity in Sprague-Dawley rat assessed as protection from maximum electric shock-induced seizures at 30 mg/kg, po measured after 0.25 hrs; format: functional
# Procedure, shortened: (§3)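 Male Sprague–Dawley rats, four per group, given 30 mg/kg orally as a suspension in 0.5% methylcellulose/water. MES stimulus 150 mA, 60 Hz, 0.2 s via corneal electrodes. Tested at 0.25, 0.5, 1, 2 and 4 h; value is rats protected out of four.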
# Rattus norvegicus [7] = experiment: Anticonvulsant activity in Sprague-Dawley rat assessed as protection from maximum electric shock-induced seizures at 30 mg/kg, po measured after 0.5 hrs; format: functional; procedure, shortened: as §3
# Rattus norvegicus [8] = experiment: Anticonvulsant activity in Sprague-Dawley rat assessed as protection from maximum electric shock-induced seizures at 30 mg/kg, po measured after 1 hr; format: functional; procedure, shortened: as §3
# Rattus norvegicus [9] = experiment: Anticonvulsant activity in Sprague-Dawley rat assessed as protection from maximum electric shock-induced seizures at 30 mg/kg, po measured after 2 hrs; format: functional; procedure, shortened: as §3
# Rattus norvegicus [10] = experiment: Anticonvulsant activity in Sprague-Dawley rat assessed as protection from maximum electric shock-induced seizures at 30 mg/kg, po measured after 4 hrs; format: functional; procedure, shortened: as §3
# Rattus norvegicus [11] = experiment: Neurotoxicity in Sprague-Dawley rat assessed as motor impairment at 30 mg/kg, po by rotarod test; format: toxicity, organism-based; design: dose 30 mg/kg, route oral; settings: in vivo
# Procedure, shortened: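 Male Sprague–Dawley rats, four animals, oral 30 mg/kg in 0.5% methylcellulose/water. Motor impairment on the rotarod (failure to keep balance for 1 min) assessed alongside MES at five times from 0.25 to 4 h.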
# Mus musculus [12] = experiment: Anticonvulsant activity in CF-1 albino mouse assessed as protection against 6 Hz psychomotor seizure at 100 mg/kg, ip measured after 0.25 hrs; format: functional; settings: route intraperitoneal
# Procedure, shortened: (§4)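 6-Hz psychomotor seizure in male CF-1 mice, compound suspended in 0.5% methylcellulose/water, given ip (100 or 75 mg/kg). Corneal stimulation with 0.2 ms monopolar rectangular pulses at 6 Hz for 3 s, 32 mA, constant-current device. Protected if normal exploratory behaviour resumes within 10 s. Tested 0.25–4 h after dosing; value is mice protected out of four.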
# Mus musculus [13] = experiment: Anticonvulsant activity in CF-1 albino mouse assessed as protection against 6 Hz psychomotor seizure at 100 mg/kg, ip measured after 0.5 hrs; format: functional; settings: route intraperitoneal; procedure, shortened: as §4
# Mus musculus [14] = experiment: Anticonvulsant activity in CF-1 albino mouse assessed as protection against 6 Hz psychomotor seizure at 100 mg/kg, ip measured after 1 hr; format: functional; settings: route intraperitoneal; procedure, shortened: as §4
# Mus musculus [15] = experiment: Anticonvulsant activity in CF-1 albino mouse assessed as protection against 6 Hz psychomotor seizure at 100 mg/kg, ip measured after 2 hrs; format: functional; settings: route intraperitoneal; procedure, shortened: as §4
# Mus musculus [16] = experiment: Anticonvulsant activity in CF-1 albino mouse assessed as protection against 6 Hz psychomotor seizure at 100 mg/kg, ip measured after 4 hrs; format: functional; settings: route intraperitoneal; procedure, shortened: as §4
SMILES,Activity (Mus musculus [1]),Activity (Mus musculus [2]),Activity (Mus musculus [3]),Activity (Mus musculus [4]),minimal effective dose (Mus musculus [5]) [mg/kg],Activity (Rattus norvegicus [6]) [%],Activity (Rattus norvegicus [7]) [%],Activity (Rattus norvegicus [8]) [%],Activity (Rattus norvegicus [9]) [%],Activity (Rattus norvegicus [10]) [%],Activity (Rattus norvegicus [11]),Activity (Mus musculus [12]) [%],Activity (Mus musculus [13]) [%],Activity (Mus musculus [14]) [%],Activity (Mus musculus [15]) [%],Activity (Mus musculus [16]) [%]
O=C1CC(c2ccccc2F)C(=O)N1CN1CCN(c2ccccc2Cl)CC1 (configuration not stated),inactive,inactive,Non-toxic,Non-toxic,–,–,–,–,–,–,–,–,–,–,–,–
O=C1CC(c2ccccc2F)C(=O)N1CN1CCN(c2cccc(Cl)c2)CC1 (racemic),inactive,inactive,Non-toxic,Non-toxic,–,–,–,–,–,–,–,–,–,–,–,–
O=C1CC(c2ccccc2F)C(=O)N1CN1CCN(c2ccc(Cl)cc2)CC1 (racemic),inactive,–,Non-toxic,Non-toxic,100,0,0,0,25,50,Non-toxic,25,50,25,0,0
O=C1CC(c2ccccc2Br)C(=O)N1CN1CCN(c2ccccc2)CC1 (racemic),inactive,–,Non-toxic,Non-toxic,100,–,–,–,–,–,–,25,0,50,75,50
O=C1CC(c2ccccc2Br)C(=O)N1CN1CCN(c2ccccc2F)CC1 (racemic),inactive,inactive,Non-toxic,Non-toxic,–,–,–,–,–,–,–,0,25,25,25,25
O=C1CC(c2ccccc2Br)C(=O)N1CN1CCN(c2ccccc2Cl)CC1 (racemic),inactive,–,Non-toxic,Non-toxic,300,–,–,–,–,–,–,–,–,–,–,–
O=C1CC(c2ccccc2Br)C(=O)N1CN1CCN(c2ccc(Cl)cc2)CC1 (racemic),inactive,–,Non-toxic,Non-toxic,300,–,–,–,–,–,–,–,–,–,–,–
O=C1CC(c2ccccc2Br)C(=O)N1CN1CCN(c2cccc(C(F)(F)F)c2)CC1 (racemic),inactive,–,Non-toxic,–,300,–,–,–,–,–,–,–,–,–,–,–
